Columns and labels:
[1] = target: Core antigen (Hepatitis B virus) (UniProt Q03732); experiment: Inhibition of capsid protein in HBV infected in human HepDES19 cells assessed as inhibition of viral replication by measuring minus polarity DNA level at 3 uM incubated for 3 days by strand preferential qPCR analysis relative to control; design: scale not given: the % may be the effect or the level left; details: time 3.0 day
[2] = target: Core antigen (Hepatitis B virus) (UniProt Q03732); experiment: Inhibition of capsid protein in HBV infected in human HepDES19 cells assessed as inhibition of viral replication by measuring plus polarity DNA level at 20 uM incubated for 3 days by strand preferential qPCR analysis relative to control; type: cell-based; design: scale not given: the % may be the effect or the level left; details: time 3.0 day
Summary of the method: (§1)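 HepDES19 cells (HepG2 line carrying a tetracycline-repressible HBV genotype D genome) seeded at 4 x 10^4/well without tetracycline. Lysates treated with micrococcal nuclease, then protease. Plus- or minus-strand DNA quantified by strand-preferential qPCR as % of DMSO control. Each compound screened at two concentrations only: 20 and 5 μM, or 10 and 3 μM.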

[3] = target: Core antigen (Hepatitis B virus) (UniProt Q03732); experiment: Inhibition of capsid protein in HBV infected in human HepDES19 cells assessed as inhibition of viral replication by measuring minus polarity DNA level at 20 uM incubated for 3 days by strand preferential qPCR analysis relative to control; type: cell-based; design: scale not given: the % may be the effect or the level left; details: time 3.0 day
Summary of the method: as §1, with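 “tetracycline. Compound added 48 h after induction in 1% DMSO, then 3 days at 37°C, 5% CO2.” for “tetracycline.”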

[4] = target: Core antigen (Hepatitis B virus) (UniProt Q03732); experiment: Inhibition of capsid protein in HBV infected in human HepDES19 cells assessed as inhibition of viral replication by measuring minus polarity DNA level at 3 uM incubated for 3 days by strand preferential qPCR analysis relative to control; type: cell-based; design: scale not given: the % may be the effect or the level left; details: time 3.0 day
Summary of the method: as §1, with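 “tetracycline. Compound added 48 h after induction in 1% DMSO, then 3 days at 37°C, 5% CO2.” for “tetracycline.”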

[5] = target: Core antigen (Hepatitis B virus) (UniProt Q03732); experiment: Inhibition of capsid protein in HBV infected in human HepDES19 cells assessed as inhibition of viral replication by measuring plus polarity DNA level at 10 uM incubated for 3 days by strand preferential qPCR analysis relative to control; type: cell-based; design: scale not given: the % may be the effect or the level left; details: time 3.0 day
Summary of the method: as §1, with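 “tetracycline. Compound added 48 h after induction in 1% DMSO, then 3 days at 37°C, 5% CO2.” for “tetracycline.”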

[6] = target: Core antigen (Hepatitis B virus) (UniProt Q03732); experiment: Inhibition of capsid protein in HBV infected in human HepDES19 cells assessed as inhibition of viral replication by measuring plus polarity DNA level at 3 uM incubated for 3 days by strand preferential qPCR analysis relative to control; type: cell-based; design: scale not given: the % may be the effect or the level left; details: time 3.0 day
Summary of the method: as §1, with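 “tetracycline. Compound added 48 h after induction in 1% DMSO, then 3 days at 37°C, 5% CO2.” for “tetracycline.”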

[7] = target: Core antigen (Hepatitis B virus) (UniProt Q03732); experiment: Inhibition of capsid protein in HBV infected in human HepDES19 cells assessed as inhibition of viral replication by measuring minus polarity DNA level at 10 uM incubated for 3 days by strand preferential qPCR analysis relative to control; type: cell-based; design: scale not given: the % may be the effect or the level left; details: time 3.0 day
Summary of the method: as §1, with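 “tetracycline. Compound added 48 h after induction in 1% DMSO, then 3 days at 37°C, 5% CO2.” for “tetracycline.”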

[8] = target: Core antigen (Hepatitis B virus) (UniProt Q03732); experiment: Inhibition of capsid protein in HBV infected in human HepDES19 cells assessed as inhibition of viral replication by measuring minus polarity DNA level at 5 uM incubated for 3 days by strand preferential qPCR analysis relative to control; type: cell-based; design: scale not given: the % may be the effect or the level left; details: time 3.0 day
Summary of the method: as §1

[9] = target: Core antigen (Hepatitis B virus) (UniProt Q03732); experiment: Inhibition of capsid protein in HBV infected in human HepDES19 cells assessed as inhibition of viral replication by measuring plus polarity DNA level at 3 uM incubated for 3 days by strand preferential qPCR analysis relative to control; design: scale not given: the % may be the effect or the level left; details: time 3.0 day
Hepatitis B virus [10] = experiment: Antiviral activity against HBV infected in human HepG2.2.15 cells assessed as inhibition of viral replication incubated for 8 days by southern blotting analysis; type: functional, organism-based; details: HepG2.2.15, 192 h
Hepatitis B virus [11] = experiment: Antiviral activity against HBV infected in human HepG2.2.15 cells assessed as inhibition of viral replication in presence of 50% human serum albumin; type: functional

Core antigen (Hepatitis B virus), sequence (Q03732 as listed by the source): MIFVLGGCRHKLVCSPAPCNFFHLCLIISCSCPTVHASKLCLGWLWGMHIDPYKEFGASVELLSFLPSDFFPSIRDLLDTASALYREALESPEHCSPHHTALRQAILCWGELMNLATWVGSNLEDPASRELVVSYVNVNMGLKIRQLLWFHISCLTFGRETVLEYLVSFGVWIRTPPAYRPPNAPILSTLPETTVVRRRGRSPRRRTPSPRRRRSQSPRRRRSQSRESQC

Row | SMILES | Activity [1] [%] | Activity [2] [%] | Activity [3] [%] | Activity [8] [%] | Activity [9] [%] | also measured
1 | CCOC(=O)C1=C(CN2CCC3(CC2)CC(N)C3)NC(c2nccs2)=NC1c1ccc(F)cc1Br (stereo unspecified) | 69.9 | 114 | 105 | – | – | –
2 | CCOC(=O)C1=C(CN2CCC3(CC2)CN(C(=O)OC(C)(C)C)C3)NC(c2nccs2)=NC1c1ccc(F)cc1Br (stereo unspecified) | – | – | – | – | – | Activity [4]: 83.7%; Activity [5]: 60.9%; Activity [6]: 87.7%; Activity [7]: 60.2%
3 | CCOC(=O)C1=C(CN2CCC3(CCNC3=O)CC2)NC(c2nccs2)=NC1c1ccc(F)cc1Br (stereo unspecified) | – | 18.3 | 37.8 | 44.1 | – | –
4 | CCOC(=O)C1=C(CN2CCC3(CCN(C(=O)OC(C)(C)C)C3)C2=O)NC(c2nccs2)=NC1c1ccc(F)cc1Br (stereo unspecified) | – | 0.8 | 0.8 | 2.9 | 3.3 | –
5 | CCOC(=O)C1=C(CN2CCC3(CNC(=O)C3)C2)NC(c2nccs2)=NC1c1ccc(F)cc1Br (stereo unspecified) | – | 3 | 2.5 | 2.3 | 2.8 | –
6 | CCOC(=O)C1=C(CN2CCC3(CCNCC3)CC2)NC(c2nccs2)=NC1c1ccc(F)cc1Br (stereo unspecified) | 67.1 | 106 | 97.7 | – | – | –
7 | Nc1ccn([C@@H]2CS[C@H](CO)O2)c(=O)n1 [LAMIVUDINE] | 79.1 | 4 | 11.8 | – | 23.9 | EC50 (Hepatitis B virus [10]): 325 nM
8 | CCOC(=O)C1=C(CN2CCC3(CCNCC3)C2)NC(c2nccs2)=NC1c1ccc(F)cc1Br (stereo unspecified) | 69.9 | 88.4 | 86.4 | – | – | –
9 | CCOC(=O)C1=C(CN2CC3(CNC3)C2)NC(c2nccs2)=NC1c1ccc(F)cc1Br (stereo unspecified) | 85.9 | 87.4 | 94.8 | – | – | –
10 | CCOC(=O)C1=C(CN2CCOCC2)NC(c2nccs2)=N[C@H]1c1ccc(F)cc1Br | – | – | 22.6 | – | – | EC90 (Hepatitis B virus [11]): 0.0557 µg/mL; EC50 (Hepatitis B virus [10]): 12 nM
11 | CCOC(=O)C1=C(CN2CCC3(CC2)CC(=O)NC3=O)NC(c2nccs2)=NC1c1ccc(F)cc1Br (stereo unspecified) | – | 22.4 | 34.8 | 21.1 | 18.9 | –
12 | CCOC(=O)C1=C(CN2CCC3(CC2)CCN(C(=O)OC(C)(C)C)CC3)NC(c2nccs2)=NC1c1ccc(F)cc1Br (stereo unspecified) | – | – | – | – | – | Activity [4]: 74.5%; Activity [5]: 91.1%; Activity [6]: 93%; Activity [7]: 110%
13 | CCOC(=O)C1=C(CN2CC3(CCNC3)CC2=O)NC(c2nccs2)=NC1c1ccc(F)cc1Br (stereo unspecified) | – | 120 | 68.9 | – | – | –
14 | CCOC(=O)C1=C(CN2CCC3(CC2)CNC3)NC(c2nccs2)=NC1c1ccc(F)cc1Br (stereo unspecified) | 70.8 | 113 | 93.4 | – | – | –
15 | CCOC(=O)C1=C(CN2CCC3(CC(=O)N(Cc4ccccc4)C3=O)C2)NC(c2nccs2)=NC1c1ccc(F)cc1Br (stereo unspecified) | – | 2 | 2.2 | 2.8 | 3 | –
16 | CCOC(=O)C1=C(CN2CCC3(CCNC3)C2=O)NC(c2nccs2)=NC1c1ccc(F)cc1Br (stereo unspecified) | – | 109 | 81.4 | – | – | –
17 | CCOC(=O)C1=C(CN2CCC3(C2)CN(C(=O)OC(C)(C)C)C3)NC(c2nccs2)=NC1c1ccc(F)cc1Br (stereo unspecified) | 85.3 | 54.7 | 56.5 | – | – | –
18 | CCOC(=O)C1=C(CN2CCC3(CCN(C(=O)OC(C)(C)C)C3)C2)NC(c2nccs2)=NC1c1ccc(F)cc1Br (stereo unspecified) | 67.1 | 16.8 | 28.8 | – | – | –
19 | CCOC(=O)C1=C(CN2CC3(C2)CN(C(=O)OC(C)(C)C)C3)NC(c2nccs2)=NC1c1ccc(F)cc1Br (stereo unspecified) | 85.7 | 105 | 96.5 | – | – | –
20 | CCOC(=O)C1=C(CN2CCC3(CC2)CC(NC(=O)OC(C)(C)C)C3)NC(c2nccs2)=NC1c1ccc(F)cc1Br (stereo unspecified) | 97.2 | 111 | 117 | – | – | –
21 | CCOC(=O)C1=C(CN2CCC3(CNC3)C2)NC(c2nccs2)=NC1c1ccc(F)cc1Br (stereo unspecified) | 84.5 | 82.2 | 88.8 | – | – | –
22 | CCOC(=O)C1=C(CN2CC3(CCN(C(=O)OC(C)(C)C)C3)CC2=O)NC(c2nccs2)=NC1c1ccc(F)cc1Br (stereo unspecified) | – | 1.8 | 1.3 | 2.9 | 2.7 | –
23 | CCOC(=O)C1=C(CN2CCC3(CCN(C(=O)OC(C)(C)C)CC3)C2)NC(c2nccs2)=NC1c1ccc(F)cc1Br (stereo unspecified) | 80.1 | 102 | 87 | – | – | –
24 | CCOC(=O)C1=C(CN2CC3(CC2=O)CN(C(=O)OC(C)(C)C)C3)NC(c2nccs2)=NC1c1ccc(F)cc1Br (stereo unspecified) | – | 3.5 | 1.8 | 2.5 | 2.4 | –
25 | CCOC(=O)C1=C(CN2CCC3(CC2)OCCO3)NC(c2nccs2)=NC1c1ccc(F)cc1Br (stereo unspecified) | – | 3.4 | 3.4 | 3.1 | 3.8 | –
26 | CCOC(=O)C1=C(CN2CCC3(CCNC3)CC2)NC(c2nccs2)=NC1c1ccc(F)cc1Br (stereo unspecified) | 72.5 | 105 | 99.6 | – | – | –
27 | CCOC(=O)C1=C(CN2CCC3(CC2)CCN(C(=O)OC(C)(C)C)C3)NC(c2nccs2)=NC1c1ccc(F)cc1Br (stereo unspecified) | – | – | – | – | – | Activity [4]: 85%; Activity [5]: 92.5%; Activity [6]: 85.3%; Activity [7]: 76.1%
28 | CCOC(=O)C1=C(CN2CC3(CNC3)CC2=O)NC(c2nccs2)=NC1c1ccc(F)cc1Br (stereo unspecified) | – | 108 | 85.3 | – | – | –
29 | CCOC(=O)C1=C(CN2CCC3(CC2)CNC(=O)C3)NC(c2nccs2)=NC1c1ccc(F)cc1Br (stereo unspecified) | – | 2.4 | 2.7 | 4 | 3.4 | –
30 | CCOC(=O)C1=C(CN2CCC3(CC2)CNC3=O)NC(c2nccs2)=NC1c1ccc(F)cc1Br (stereo unspecified) | – | 2.4 | 2.5 | 3.4 | 2.7 | –
